ChEMBL document CHEMBL1155830, “Asymmetric synthesis of 2,3-dihydro-2-arylquinazolin-4-ones: methodology and application to a potent fluorescent tubulin inhibitor with anticancer activity” (J Med Chem, 2008)

Legend:
[1] = Displacement of [3H]colchicine from tubulin at 5 uM
[2] = system: HCT-116; test: Antiproliferative activity against human HCT116 cells after 72 hrs; assay type: functional; details: HCT-116, 72 h
Method in brief: (§1)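 HCT-116 cells were kept in McCoy's 5a with 1.5 mM L-glutamine and 5% FBS, and MDA-MB-435 cells in D-MEM with 1.5 mM L-glutamine and 5% FBS, both at 37 °C in humidified 5% CO2. Cells were seeded at 3200 per well, allowed to attach, and given vehicle or drug at 10 nM–3 µM (n = 8) for 72 h. Live cells were read by CellTiter 96 AQueous at 490 nm, and the 50% inhibitory value was taken from the dose–response curve.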

[3] = Displacement of [3H]colchicine from tubulin at 50 uM
[4] = Inhibition of tubulin polymerization
[5] = system: MDA-MB-435; test: Antiproliferative activity against human MDA-MB-435 cells after 72 hrs; assay type: functional; details: MDA-MB-435, 72 h; method in brief: as §1

| Compound | inhibition [1] [%] | GI50 [2] [nM] | inhibition [3] [%] | IC50 [4] [nM] | GI50 [5] [nM] |
| --- | --- | --- | --- | --- | --- |
| COc1ccc(/C=C\c2cc(OC)c(OC)c(OC)c2)cc1O | 99 |  |  |  |  |
| Cc1ccccc1-c1ccc([C@H]2NC(=O)c3cc([N+](=O)[O-])ccc3N2)cc1 | 2.1 | 930 | 5.5 | 16000 | 1100 |
| Cc1ccccc1-c1ccc([C@@H]2NC(=O)c3cc([N+](=O)[O-])ccc3N2)cc1 | 28 | 100 | 66 | 1100 | 0.1 |
| Cc1ccccc1-c1ccc(C2NC(=O)c3cc([N+](=O)[O-])ccc3N2)cc1 (racemic) | 17 | 300 | 51 | 1700 | 100 |
| CC(=O)O[C@H]1C(=O)[C@@]2(C)[C@H]([C@H](OC(=O)c3ccccc3)[C@]3(O)C[C@H](OC(=O)[C@H](O)[C@@H](NC(=O)c4ccccc4)c4ccccc4)C(C)=C1C3(C)C)[C@]1(OC(C)=O)CO[C@@H]1C[C@@H]2O [PACLITAXEL] |  |  |  |  | 4 |
